Source: ChEMBL document CHEMBL1123925 (J Med Chem, 1987)
pIC50: −log10 of the molar value.

What was measured:
[1] = target: GABA-A receptor; anion channel; assay: Displacement of [3H]GABA from Gamma-aminobutyric acid A receptor ofrat brain membranes; design: species or system Rattus norvegicus
How it was run: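 Male Wistar rat whole-brain synaptic membranes, frozen at -20 °C for at least 18 h, Triton X-100 (0.05%) treated at 37 °C for 30 min. Filtration, scintillation counting. Nonspecific binding with 100 μM muscimol. IC50 by log-probit analysis; means of two triplicate experiments.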

GABA B receptor = GABA B receptor (Rattus norvegicus, UniProt O88871+Q9Z0U4); assay: Displacement of [3H]baclofen from Gamma-aminobutyric acid type B receptor of rat brain membranes; type: cell membranes, Membrane
GABA B receptor, sequence (Q9Z0U4 whole entry): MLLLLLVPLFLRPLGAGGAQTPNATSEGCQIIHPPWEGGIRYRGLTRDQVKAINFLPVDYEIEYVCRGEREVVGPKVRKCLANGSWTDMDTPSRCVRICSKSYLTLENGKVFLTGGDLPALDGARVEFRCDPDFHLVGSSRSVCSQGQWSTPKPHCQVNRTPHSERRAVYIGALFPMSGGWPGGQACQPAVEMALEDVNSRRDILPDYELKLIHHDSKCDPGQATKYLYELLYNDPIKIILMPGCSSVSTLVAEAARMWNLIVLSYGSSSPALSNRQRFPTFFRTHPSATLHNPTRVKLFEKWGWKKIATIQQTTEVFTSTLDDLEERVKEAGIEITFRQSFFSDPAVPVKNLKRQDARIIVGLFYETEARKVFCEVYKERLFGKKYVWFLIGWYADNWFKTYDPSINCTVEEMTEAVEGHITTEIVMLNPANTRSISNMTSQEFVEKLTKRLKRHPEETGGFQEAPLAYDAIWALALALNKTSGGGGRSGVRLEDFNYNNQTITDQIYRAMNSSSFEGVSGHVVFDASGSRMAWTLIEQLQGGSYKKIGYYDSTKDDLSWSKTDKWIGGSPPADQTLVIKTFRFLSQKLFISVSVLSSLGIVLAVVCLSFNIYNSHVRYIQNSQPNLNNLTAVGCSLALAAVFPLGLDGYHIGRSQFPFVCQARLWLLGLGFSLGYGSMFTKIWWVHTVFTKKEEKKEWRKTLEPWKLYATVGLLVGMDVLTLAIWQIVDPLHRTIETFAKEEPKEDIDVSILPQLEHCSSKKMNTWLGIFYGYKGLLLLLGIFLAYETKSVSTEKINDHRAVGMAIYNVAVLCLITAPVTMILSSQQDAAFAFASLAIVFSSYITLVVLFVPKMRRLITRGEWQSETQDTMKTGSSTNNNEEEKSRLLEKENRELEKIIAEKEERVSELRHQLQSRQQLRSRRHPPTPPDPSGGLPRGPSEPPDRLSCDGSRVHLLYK
GABA B receptor, sequence (O88871 whole entry): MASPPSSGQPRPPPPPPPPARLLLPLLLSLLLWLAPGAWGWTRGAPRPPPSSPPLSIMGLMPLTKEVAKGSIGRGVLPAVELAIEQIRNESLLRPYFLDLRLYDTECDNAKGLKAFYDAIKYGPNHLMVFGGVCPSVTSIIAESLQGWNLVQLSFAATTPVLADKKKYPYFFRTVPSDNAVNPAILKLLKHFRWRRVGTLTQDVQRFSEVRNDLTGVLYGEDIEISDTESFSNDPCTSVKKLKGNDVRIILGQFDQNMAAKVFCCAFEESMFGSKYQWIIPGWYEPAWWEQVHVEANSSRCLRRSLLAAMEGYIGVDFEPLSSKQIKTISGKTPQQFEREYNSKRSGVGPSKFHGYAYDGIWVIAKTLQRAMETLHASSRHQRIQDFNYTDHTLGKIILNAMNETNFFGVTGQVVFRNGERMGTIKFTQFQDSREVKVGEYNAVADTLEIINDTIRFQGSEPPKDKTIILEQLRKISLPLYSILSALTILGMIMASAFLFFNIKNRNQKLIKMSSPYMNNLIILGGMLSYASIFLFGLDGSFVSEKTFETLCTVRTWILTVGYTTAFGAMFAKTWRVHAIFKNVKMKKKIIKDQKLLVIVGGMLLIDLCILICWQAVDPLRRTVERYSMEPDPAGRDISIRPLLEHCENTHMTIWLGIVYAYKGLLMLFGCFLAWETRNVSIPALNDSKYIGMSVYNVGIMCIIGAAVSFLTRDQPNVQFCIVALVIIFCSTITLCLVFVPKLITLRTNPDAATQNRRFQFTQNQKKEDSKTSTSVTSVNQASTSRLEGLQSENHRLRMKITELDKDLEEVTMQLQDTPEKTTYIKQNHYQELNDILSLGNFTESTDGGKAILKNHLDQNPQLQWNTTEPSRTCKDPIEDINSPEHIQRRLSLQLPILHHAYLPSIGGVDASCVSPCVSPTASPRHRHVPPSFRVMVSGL
How it was run: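 Rat whole-brain synaptic membranes were water-washed and frozen at -20 °C for at least 18 h. They were then washed repeatedly in 50 mM Tris-HCl pH 7.4 with 2.5 mM CaCl2 at 20 °C. The assay was stopped by centrifugation and read by scintillation counting. IC50 values are means of two experiments.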

SMILES	pIC50 [1]	pIC50 (GABA B receptor)
CC(C)Oc1ccc(C(CN)CC(=O)O)cc1 (centres undefined)	< 4.00	
NCC(CC(=O)O)C1Cc2ccccc2O1 (centres undefined)	< 4.00	< 4.00
COc1ccc2oc(C(CN)CC(=O)O)cc2c1 (centres undefined)	< 4.00	5.25
NCC(CC(=O)O)c1ccc(OCc2ccc(Cl)s2)cc1 (centres undefined)	< 4.00	
COc1ccc2c(c1)CC(C(CN)CC(=O)O)O2 (centres undefined)	< 4.00	< 4.00
NCC(CC(=O)O)c1ccc(O)cc1 (centres undefined)	< 4.00	< 4.00
NCC(CC(=O)O)c1cc2ccccc2o1 (centres undefined)	< 4.00	4.74
NCC(CC(=O)O)c1ccc(OCc2ccccc2)cc1 (centres undefined)	< 4.00	< 4.00
NCC(CC(=O)O)c1ccc(OCc2ccc(F)cc2)cc1 (centres undefined)	< 4.00	< 4.00
Cn1c(=O)oc2cc(C(CN)CC(=O)O)ccc21 (centres undefined)	< 4.00	< 4.00
NCc1cc(=O)[nH]o1 [MUSCIMOL]	8.00	
